ROMK primary – modulates human ROMK potassium channel activity. Tet-inducible ROMK, thallium flux fluorescence; actives lie on both sides. B-score at 10 µM. 130,000 tested, 2% active. AID 1918;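 active = signal ratio slope over the read window, or its plate-corrected B-score, at least 3 SD from the plate mean, either direction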;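 also: B-score of the F/F0 ratio slope over 7 to 12 s after thallium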
Autophagy HCS – alters autophagy in cells | MEF GFP-LC3 puncta imaging; test concentration mostly 10 µM | calls only at 10 µM (by protocol) | 190,000 tested, 0.98% active;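 active = percentage of spot-positive cells more than 3 SD above its plate mean, without a fluorescence outlier flag or 80% toxicity; inconclusive = no clear call, values can overlap the other calls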;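 also: spot-positive cell cutoff set from DMSO-treated cells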
DTT redox prof – compounds producing H2O2 with reducing agent – biochemical, NIH compound library profiling, artefact control for MLSCN library redox annotation, primary screen | AID 878 | activation, % at 10 µM | 200,000 tested, 0.03% active | DTT-dependent redox cycling H2O2, phenol red/HRP absorbance; 100% = 100 µM peroxide control, 0% = buffer;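 active = activation of at least 50% relative to the plate's high and low controls in the primary single-dose screen; inactive = activation below 50%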;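 also: compound incubated with DTT at 0.8 mM final as the reducing agent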
Dynein transport – blocks dynein driven cargo transport along microtubules | 3617.4 mouse cells, GR-EGFP nuclear translocation imaging; test concentration mostly 20 µM; stimulated with dexamethasone, 1 µM; stronger effect = lower value | z-score, hits read low | 220,000 tested, 0.47% active | AID 1381;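 active = plate z-score of nuclear minus cytoplasmic receptor signal below a set negative limit, without overly bright fluorescence or cell loss, cut at about -3.5 in these data, passing the limit was not always enough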;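 also: z-score of nuclear minus cytoplasmic ring GR-EGFP intensity difference per well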
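Medium: Induction medium lacking tetracycline, stripped serum | Probe or stimulus: 1.0 µM final dexamethasone stimulus | Schedule: 48 h induction, then 1 h compound, then 30 min agonist, 37 °C | Signal: Automated 10x imaging of fixed Hoechst-stained cells | Evaluation: Per-cell GR-EGFP intensity, nucleus versus surrounding cytoplasmic ring, well-averaged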
Cl transport mod – modulates chloride dependent transport by human KCC2; Q9H2X9; KCC2 cells, thallium flux FluoZin-2 fluorescence; B-score of Tl+ flux slope (higher = more flux/activation; lower = inhibition) at 10 µM; 190,000 tested, 2.2% active;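 active = thallium flux slope and its plate-corrected score both differing from the plate sample mean at a set confidence after two filtering rounds, in either direction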;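 also: slope of fluorescence scaled to starting intensity during 10 to 20 s after thallium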
ROMK hit retest – retested hit modulating human ROMK potassium channel. shares compounds with ROMK primary. ROMK thallium flux, fluorescence ratio; stronger effect = lower value. normalized thallium flux (F/F0 slope) at 10 µM. 3,000 tested, 54% active;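 active = Flux at 10 µM at least 3 SD below or above vehicle control mean in one or both replicates; inconclusive = no clear call, values can overlap the other calls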
The depositor's hits bear a star; i = inactive; ? = inconclusive; · = no result given; + = active, no number. A selection: hits, their analogues and other compounds. The true share with any hit is near 4.1%.

SMILES	ROMK primary	Autophagy HCS	DTT redox prof	Dynein transport	Cl transport mod	ROMK hit retest
Cc1cc(/C=N/NC(=O)c2cccc(F)c2)c(C)n1-c1ccccc1	4.77*	i	0.3	-1.17	-0.0813	0.092
c1ccc(CSc2nc3ncncc3[nH]2)cc1	-0.461	·	·	-0.0162	0.151	·
COC(=O)C(=O)/C=C(\O)c1c(C)cc(C)cc1C	-0.0102	·	·	0.63	0.451	·
O=Cc1ccc(-c2cccc([N+](=O)[O-])c2)o1	·	·	·	-0.803	-0.514	0.101*
O=C(COc1ccccc1CNCc1ccccc1)Nc1ccccc1	-2.37*	i	0.8	-0.525	-3.1	0.0563*
Clc1ccc(-c2nnc(CNC3CC3)o2)cc1	·	i	0.6	-0.684	1.02	·
CCOC(=O)c1ccc(-c2ccc(CO)o2)cc1	-0.101	i	-3.0	-0.194	-0.187	·
Cc1sc2nc(CN3CCCC3)nc(N3CCN(S(=O)(=O)c4cccs4)CC3)c2c1C	-2.52*	i	0.4	-0.194	·	0.0553*
Cc1c(CCOC(=O)CC23CC4CC(CC(C4)C2)C3)sc[n+]1CC(=O)c1ccc(Br)cc1	-5.97*	i	0.3	-0.067	0.856	0.0447*
CC(C)Cn1cnc2c(c(-c3ccccc3)c(-c3ccccc3)n2Cc2ccco2)c1=N	-4.34*	+	0.4	-1.24	·	0.044*
COC(=O)c1cnn(-c2ccccc2)c1C(OC)OC	·	·	·	1.2	0.318	0.0751
COc1ccccc1/C=C(/CC(=O)NCc1ccc2c(c1)OCO2)c1nc2ccccc2s1	·	i	0.1	0.934	-1.57	·
COc1ccc(C(=O)Nc2cc(C(C)=O)c(/C=C/N(C)C)oc2=O)cc1	·	i	1.5	0.195	-2.11	0.0368*
CCOC(=O)COc1cccc2c(=O)n(CC(N)=O)ccc12	0.132	·	·	-0.0644	-0.668	·
C=CCOc1ccc(/C=N/N2C(=O)C(CC(=O)Nc3ccc(F)cc3F)SC2=NC)cc1 (stereo unspecified)	·	i	-0.2	0.857	0.406	·
Cc1cc(C(=O)CN2C(=O)NC3(CCCc4ccccc43)C2=O)c(C)n1Cc1ccccc1 (stereo unspecified)	2.05*	i	0.3	0.0251	-0.266	0.0792
CC(=O)c1ccc(Nc2cc(C)nc3c(C)cccc23)cc1	4.23*	i	-0.1	1.09	-1.58	0.0871
O=C(Cc1ccccc1)NCc1cccnc1	0.369	i	-0.3	-0.786	0.907	·
Cc1ccc(Cn2c(=N)n(CC(O)COc3ccccc3)c3ccccc32)cc1 (stereo unspecified)	-4.09*	+	0.1	-0.665	0.181	0.0487*
O=C(Nc1ccccc1N1CCOCC1)c1cccs1	·	i	0.9	0.227	·	·
CCC(C)Oc1ccccc1C1CC(=O)NC2=C1C(=O)CCC2 (stereo unspecified)	2.77*	i	2.9	0.0184	0.112	0.0925
CC(=O)Nc1ccc(NC(=O)C(C)N2CCN(S(=O)(=O)c3ccc(C)cc3)CC2)cc1 (stereo unspecified)	0.947	i	-0.7	-1.23	0.0305	·
N=c1n(CCN2CCOCC2)c2ccccc2n1CC(O)COc1ccccc1 (stereo unspecified)	-0.821	i	0.0	0.515	0.453	·
CCc1n[nH]c(=S)n1/N=C/c1ccc2c(c1)OCO2	·	i	-3.8	-0.424	-0.166	·
CC(=O)Nc1ccc(NC(=O)COC(=O)c2ccccn2)cc1	-0.394	i	-0.7	0.931	-0.918	·
COCCCNc1ccc([N+](=O)[O-])cc1C(=O)Nc1cccc(C)n1	-4.15*	i	-1.7	-0.0542	-1.57	0.0454*
Cn1cc([N+](=O)[O-])c(C(=O)NCc2cc3cc(Cl)ccc3[nH]2)n1	3.36*	i	-0.7	0.282	0.627	0.0924
